Measured values published in ChEMBL document CHEMBL4619783, “Identification and Optimization of a Series of 8-Hydroxy Naphthyridines with Potent In Vitro Antileishmanial Activity: Initial SAR and Assessment of In Vivo Activity” (J Med Chem, 2020).
pEC50: −log10 of the molar value. ≈ marks a conversion by molar mass, not a printed value.

Columns and labels:
[1] = Distribution coefficient, logD of the compound at pH 7.4 by chromatography; assay type: physicochemical; details: octanol/water
[2] = Kinetic aqueous solubility of the compound; assay type: physicochemical; details: buffer; for solubility kinetic: read-out: Kinetic_solubility
[3] = Intrinsic clearance in mouse liver microsomes; assay type: ADME, Microsome
[4] = Toxicity in human THP1 cells assessed as reduction in cell viability; assay type: cell-based; details: THP-1 cells
Leishmania donovani [5] = experiment: Antileishmanial activity against Leishmania donovani amastigotes infected in human THP1 cells incubated for 96 hrs; assay type: functional, organism-based; details: THP-1, 96 h
Method in brief: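 THP-1 cells were infected with L. donovani amastigotes and exposed to compound for 96 h rather than the earlier 72 h. Values are from at least three or four independent replicates.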

[6] = Stability in Balb/C mouse assessed as parent compound level at 50 mg/kg, ip BID after 8 hrs by UPLC Q-TOF analysis; assay type: ADME, organism-based; details: in vivo
Method in brief: (§1)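 Balb/C mice received 50 mg/kg ip. Blood/water (1:2) was sampled at set time points, mixed with acetonitrile and centrifuged 5 min at 7000 rpm. Metabolites and parent compound were then analysed. Data are from two runs.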

[7] = Drug metabolism in Balb/C mouse assessed as hydroxylation formation at 50 mg/kg, ip BID by UPLC Q-TOF analysis; assay type: ADME, organism-based; details: in vivo; method in brief: as §1
[8] = Drug metabolism in Balb/C mouse assessed as glucuronide adduct formation at 50 mg/kg, ip BID by UPLC Q-TOF analysis; assay type: ADME, organism-based; details: in vivo; method in brief: as §1
[9] = Selectivity index, ratio of EC50 for toxicity in human THP1 cells assessed as reduction in cell viability to EC50 for antileishmanial activity against Leishmania donovani amastigotes infected in human THP1 cells incubated for 96 hrs; assay type: cell-based; details: THP-1 cells, read-out: Ratio EC50
Leishmania donovani [10] = experiment: Antileishmanial activity against Leishmania donovani infected in mouse assessed as reduction in parasite levels at 30 mg/kg, po qd; set-up: scale not given: the % may be the effect or the level left

Row | chromatographic logD [1] | solubility kinetic [2] [µM] | Compound | logD [1] | Kinetic_solubility [2] [µM] | CLH [3] [mL/min/g] | pEC50 [4] | pEC50 (Leishmania donovani [5]) | Stability [6] | Drug metabolism [7] | Drug metabolism [8] | selectivity ratio at 96 h [9] | Activity (Leishmania donovani [10]) [%]
1 |  |  | O=C(NCc1ccc(Cl)cc1)c1ccc2cccnc2c1O | 4.8 | 219 | 19 | 5.20 | 4.80 |  |  |  |  | 
2 |  |  | O=C(NCc1ccc(Cl)cc1)c1ncc2cccnc2c1O |  | > 250 | 10 | < 4.30 |  |  |  |  |  | 
3 | 1.5 | 250 (≈ 90.1 µg/mL) | Cc1n[nH]c(-c2nc(N3CCCCS3(=O)=O)c3cccnc3c2O)n1 |  |  | 0.6 | < 4.30 | < 4.30 |  |  |  |  | 
4 |  |  | COc1ccc(CNC(=O)c2nn(C)c3cccnc3c2=O)cc1 | 1.9 | > 250 | 0.7 | < 4.30 | < 4.30 |  |  |  |  | 
5 |  |  | Cc1n[nH]c(-c2cc3ncccc3c(-c3ccccc3)n2)n1 |  | > 250 |  | < 4.30 | < 4.30 |  |  |  |  | 
6 |  |  | O=C(NCc1ccc(Cl)cc1)c1ncc2ccccc2c1O | 7.6 | 39 | 28 | < 4.30 | < 4.30 |  |  |  |  | 
7 |  |  | CNC(=O)c1nc(-c2ccccc2OC)c2cccnc2c1O | 4.2 | 219 | 0.9 | 4.40 | 5.00 | Stable | Metabolite_Detected | Metabolite_Notdetected |  | 
8 | 4.3 | > 250 | Cc1n[nH]c(-c2nc(-c3ccccc3C(F)(F)F)c3cccnc3c2O)n1 |  |  | 1.4 | < 4.30 | 7.00 |  |  |  |  | 
9 |  | > 250 | C[C@@H](NC(=O)c1cn(C)c2cccnc2c1=O)c1ccc(F)cc1 |  |  | 0.7 | < 4.30 | < 4.30 |  |  |  |  | 
10 |  | > 250 | COc1ccccc1-c1nc(C(=O)NCC2CC2)c(O)c2ncccc12 |  |  | 8 | < 4.30 | 5.70 |  |  |  |  | 
11 |  |  | COc1ccccc1-c1nc(C(=O)N[C@H](C)c2ccc(F)cc2)c(O)c(=O)n1C | 5.5 | 173 | < 0.5 | < 4.30 | < 4.30 |  |  |  |  | 
12 |  |  | O=C1CCCN1Cc1n[nH]c(-c2ncc3cccnc3c2O)n1 |  | > 250 | < 0.5 | < 4.30 | < 4.30 |  |  |  |  | 
13 |  | 219 (≈ 87.3 µg/mL) | O=C(NCc1ccc(Cl)cc1)c1nc(N2CCOCC2)c2cccnc2c1O |  |  | 24 | < 4.30 | < 4.30 |  |  |  |  | 
14 | 3.3 |  | O=C(NCC1CC1)c1ncc2cccnc2c1O |  |  | 13 | < 4.30 | 5.90 |  |  |  |  | 
15 |  |  | COc1ccccc1-c1nc(-c2nnc(C)o2)c(O)c2ncccc12 | 3.8 | > 250 | < 0.5 | < 4.30 | < 4.30 |  |  |  |  | 
16 | -0.6 | > 250 | Cc1n[nH]c(-c2nc(N(C)C)c3cccnc3c2O)n1 |  |  | 14 | < 4.30 | 4.80 |  |  |  |  | 
17 |  |  | COc1ccccc1-c1nc(-c2nc(C)n[nH]2)c(OC)c2ncccc12 | 5.7 | > 250 | 2 | < 4.30 | 5.60 |  |  |  |  | 
18 |  |  | COc1ccc(CNC(=O)c2ncc3cccnc3c2O)cc1 | 4.2 | > 250 | 2.6 | < 4.30 | 6.30 |  |  |  |  | 
19 |  |  | Oc1c(-c2nc(CN3CCOCC3)n[nH]2)ncc2cccnc12 | 0.5 | 219 | 0.8 | < 4.30 |  |  |  |  |  | 
20 |  |  | Oc1c(-c2nc(C(O)c3ccccc3)n[nH]2)ncc2cccnc12 (configuration not stated) |  | > 250 | 1.9 | < 4.30 | 5.30 |  |  |  |  | 
21 |  |  | Cc1n[nH]c(-c2ncc3cccnc3c2O)n1 | 0.73 | > 250 | 3.3 | < 4.30 | < 4.30 |  |  |  |  | 
22 |  |  | Oc1c(-c2nnc(Cc3ccc(F)cc3)[nH]2)ncc2cccnc12 |  |  |  | 4.40 | 5.60 |  |  |  |  | 
23 |  |  | Oc1c(-c2nnc(Cc3ccc(Cl)cc3)[nH]2)ncc2cccnc12 | 4.1 | 219 | 18 | 4.50 |  |  |  |  | 100 | 
24 |  |  | C[C@@H]1[C@H](O)[C@@H](C)/C=C/C=C/C=C/C=C/C=C/C=C/C=C/[C@H](O[C@@H]2O[C@H](C)[C@@H](O)[C@H](N)[C@@H]2O)C[C@@H]2O[C@](O)(C[C@@H](O)C[C@@H](O)[C@H](O)CC[C@@H](O)C[C@@H](O)CC(=O)O[C@H]1C)C[C@H](O)[C@H]2C(=O)O [AMPHOTERICIN B] |  |  |  | < 6.00 | 6.70 |  |  |  |  | 
25 |  |  | CCCCCCCCCCCCCCCCOP(=O)([O-])OCC[N+](C)(C)C [MILTEFOSINE] |  |  |  | < 4.30 | 5.40 |  |  |  |  | >99
26 |  |  | Cc1nnc(C(=O)NC(C)(C)c2nc(C(=O)NCc3ccc(F)cc3)c(O)c(=O)n2C)o1 [RALTEGRAVIR] |  | > 250 |  | < 4.30 | < 4.30 |  |  |  |  | 
